Data: ChEMBL document CHEMBL4041500, “Attenuation of Mycobacterium species through direct and macrophage mediated pathway by unsymmetrical diaryl urea” (Eur J Med Chem, 2017)
Converted amounts (≈) assume the structure as drawn. The source made the active and inactive calls. No cut-off for these calls is given here.

Key:
[1] = test system: Mycolicibacterium smegmatis; experiment: Antimycobacterial activity against Mycobacterium smegmatis MC2 155 after 48 hrs by serial dilution method; assay type: functional; details: str. MC2 155, 48 h
Outline: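 M. smegmatis grown in Middlebrook 7H9 with 10% albumin–dextrose complex and 0.03% Tween80 at 37 °C. Twofold serial dilutions of compound were combined with mid-log culture diluted to OD570 0.01, giving a final range of […] in 7H9 broth. Incubated in ambient air at 37 °C for 48 h. MIC taken as the lowest concentration preventing visible growth.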

[2] = test system: Mycobacterium tuberculosis; experiment: Antimycobacterial activity against Mycobacterium tuberculosis H37Rv ATCC 27294 after 7 days by microplate alamar blue assay; assay type: functional; details: H37Rv ATCC 27294, 168 h
Outline: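 MABA run in 7H12 medium in 96-well plates for 7 days at 37 °C. Alamar Blue and Tween 80 were then added for a further 24 h. Fluorescence was read at 530/590 nm. MIC was the lowest concentration giving a 90% fluorescence (or luminescence) reduction versus controls. Luciferase reporter strains or intracellular ATP were used for compounds with background fluorescence. Isoniazid and rifampin were run as controls.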

[3] = test system: HepG2; experiment: Cytotoxicity against human HepG2 cells assessed as reduction in cell viability after 72 hrs by MTT assay; assay type: cell-based; details: hepg2, 72 h
Outline: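 HepG2 cells grown in Eagle's MEM with 10% FBS at 37 °C and 5% CO2. Cells were scraped, resuspended at ~1 × 10^6 cells/mL, plated and left 24 h, then exposed to compound at 400 to 0.2 µg/mL for 72 h. Viability read by MTT assay. IC50 (50% loss of viability) taken from a dose–response curve versus log10 concentration.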

[4] = test system: Mycolicibacterium smegmatis; experiment: Inhibition of epoxy-mycolic acid biosynthesis in Mycobacterium smegmatis MC2 155 assessed as reduction in [1-14C]acetate incorporation at 5 times antibacterial MIC preincubated for 90 mins followed by [1-14C]acetate addition measured after 1 hr by liquid scintillation counting based TLC method; assay type: functional; details: str. MC2 155
[5] = test system: Mycolicibacterium smegmatis; experiment: Inhibition of fattyacid biosynthesis in Mycobacterium smegmatis MC2 155 assessed as reduction in [1-14C]acetate incorporation at 5 times antibacterial MIC preincubated for 90 mins followed by [1-14C]acetate addition measured after 1 hr by liquid scintillation counting based TLC method; assay type: functional; details: str. MC2 155
[6] = test system: Peritoneal macrophage; experiment: Cytotoxicity against Balb/c mouse peritoneal macrophages assessed as reduction in cell viability after 48 hrs by MTT assay; assay type: cell-based
Outline: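 Murine peritoneal macrophages, 1 × 10^6 cells/well, exposed to compound at 0.1 to 250 µg/ml in RPMI-1640 with 10% FBS for 48h. MTT (5 mg/ml) added for 3 h at 37°C, formazan dissolved in 0.04M HCl in isopropanol for 15 min at room temperature, absorbance read at 570 nm. IC50 (50% loss of viability) taken from a dose–response curve of percentage activity versus log10 concentration.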

[7] = test system: Mycobacterium tuberculosis; experiment: Antimycobacterial activity against Mycobacterium tuberculosis MC2 6030 after 2 to 3 weeks by agar plate method; assay type: functional
Outline: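 Strain mc²6030 is a pantothenate auxotroph lacking RD1, grown at 37 °C in Sauton's medium plus 20 μg/ml pantothenic acid. Serial 10-fold dilutions of actively growing culture were plated on 7H10/OADC agar with 20 μg/ml pantothenic acid and increasing compound concentrations, from 10 mg/ml DMSO stocks. Plates were held 2–3 weeks at 37 °C. MIC was the concentration inhibiting 99% of growth; isoniazid served as control.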

[8] = test system: Mycolicibacterium smegmatis; experiment: Inhibition of alpha-mycolic acid biosynthesis in Mycobacterium smegmatis MC2 155 assessed as reduction in [1-14C]acetate incorporation at 5 times antibacterial MIC preincubated for 90 mins followed by [1-14C]acetate addition measured after 1 hr by liquid scintillation counting based TLC method; assay type: functional; details: str. MC2 155
[9] = test system: Mycolicibacterium smegmatis; experiment: Inhibition of alpha'-mycolic acid biosynthesis in Mycobacterium smegmatis MC2 155 assessed as reduction in [1-14C]acetate incorporation at 5 times antibacterial MIC preincubated for 90 mins followed by [1-14C]acetate addition measured after 1 hr by liquid scintillation counting based TLC method; assay type: functional; details: str. MC2 155
[10] = test system: Mycolicibacterium smegmatis; experiment: Antimycobacterial activity against Mycobacterium smegmatis MC2 155 infected in Balb/c mouse peritoneal macrophages assessed as increase in iNOS2 mRNA expression at 5 ug/ml after 6 hrs RT-PCR method; assay type: functional; details: str. MC2 155
Outline: (§1)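 BALB/c peritoneal macrophages were cultured 48 h in RPMI-1640 with 10% FBS. Cells at 2 × 10⁶/ml were infected with mid-log, PBS-washed mc²155 at a macrophage:bacteria ratio of 1:10 for 6 h, then washed three times. Compound was added at 5 µg/mL for another 6 h. Total RNA was taken up in Trizol, 1 µg was used for cDNA, and PCR ran 40 cycles (94 °C 45 s, 60 °C 1 min, 72 °C 1 min).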

[11] = test system: Mycolicibacterium smegmatis; experiment: Antimycobacterial activity against Mycobacterium smegmatis MC2 155 infected in Balb/c mouse peritoneal macrophages assessed as upregulation of IL-12 mRNA expression at 5 ug/ml after 6 hrs RT-PCR method; assay type: functional; details: str. MC2 155; outline: as §1
[12] = test system: Mycolicibacterium smegmatis; experiment: Antimycobacterial activity against Mycobacterium smegmatis MC2 155 infected in Balb/c mouse peritoneal macrophages assessed as upregulation of IFN-gamma mRNA expression at 5 ug/ml after 6 hrs RT-PCR method; assay type: functional; details: str. MC2 155; outline: as §1
[13] = test system: Mycolicibacterium smegmatis; experiment: Antimycobacterial activity against Mycobacterium smegmatis MC2 155 infected in Balb/c mouse peritoneal macrophages assessed as downregulation of IL-10 mRNA expression at 5 ug/ml after 6 hrs RT-PCR method; assay type: functional; details: str. MC2 155; outline: as §1
[14] = test system: Mycobacterium tuberculosis; experiment: Antimycobacterial activity against Mycobacterium tuberculosis H37Rv ATCC 27294 at 50 ug/ml after 7 days by microplate alamar blue assay relative to control; assay type: functional; details: H37Rv ATCC 27294, 168 h

SMILES	MIC [1] [µg/mL]	MIC90 [2] [µg/mL]	Activity [3] [µg/mL]	inhibition [4]	inhibition [5]	Activity [6] [µg/mL]	MIC99 [7] [µg/mL]	inhibition [8]	inhibition [9]	Activity [10]	Activity [11]	Activity [12]	Activity [13]	inhibition at 50 µg/mL [14] [%]
CC(C)=CCOc1cccc(NC(=O)Nc2cccc(C(F)(F)F)c2)c1	3.12 (≈ 8.56 µM)	40.2 (≈ 110 µM)	135.6	Active	inactive	116.7	–	–	–	–	–	–	–	–
CC(C)=CCOc1ccc(NC(=O)Nc2ccccc2)cc1	25 (≈ 84.4 µM)	43.1 (≈ 145 µM)	124.7	inactive	inactive	109.5	30 (≈ 101 µM)	inactive	inactive	–	–	–	–	–
CC(C)=CCOc1cccc(NC(=O)Nc2cccc([N+](=O)[O-])c2)c1	3.21 (≈ 9.4 µM)	6 (≈ 17.6 µM)	113.7	Active	inactive	94.1	2 (≈ 5.86 µM)	inactive	inactive	Active	inactive	inactive	Active	–
CC(C)=CCOc1cccc(NC(=O)Nc2cccc(C#N)c2)c1	25 (≈ 77.8 µM)	9.2 (≈ 28.6 µM)	172.6	Active	inactive	159.4	–	inactive	inactive	Active	Active	Active	Active	–
CC(C)=CCOc1cccc(NC(=O)Nc2ccccc2C)c1	12.5 (≈ 40.3 µM)	5.2 (≈ 16.8 µM)	163.4	Active	inactive	140.5	1 (≈ 3.22 µM)	inactive	inactive	Active	Active	Active	Active	–
CC(C)=CCOc1cccc(NC(=O)Nc2cccc(C(=O)O)c2)c1	12.5 (≈ 36.7 µM)	16.5 (≈ 48.5 µM)	132.6	Active	inactive	120.4	–	inactive	inactive	–	–	–	–	–
CC(C)=CCOc1cccc(NC(=O)Nc2cccc(F)c2)c1	25 (≈ 79.5 µM)	> 50	94	Active	inactive	83.7	–	–	–	–	–	–	–	89
CCCCOc1ccc(NC(=O)Nc2ccccc2C)cc1	100 (≈ 335 µM)	7 (≈ 23.5 µM)	130.5	Active	inactive	125.7	100 (≈ 335 µM)	inactive	inactive	–	–	–	–	–
